Measurements from ChEMBL document CHEMBL1137821, “Design of non-nucleoside inhibitors of HIV-1 reverse transcriptase with improved drug resistance properties. 1” (J Med Chem, 2004).

The compounds below were run against T1, Human immunodeficiency virus type 1 reverse transcriptase (Human immunodeficiency virus 1, UniProt Q72547) (assay: Concentration required for 50% inhibition of human immunodeficiency virus type 1 reverse transcriptase Ile100).
In the case of `CCCc1c([S+]([O-])C2CCCCC2)c2cc(Cl)ccc2[nH]c1=O` (stereo unspecified), the IC50 is reported as 2.38 µM. Work on `CCCc1c(SC2CCCCC2)c2cc(Cl)ccc2[nH]c1=O` yielded an IC50 of 1.61 µM.

These compounds were tested against T1, Human immunodeficiency virus type 1 reverse transcriptase (assay: Concentration required for 50% inhibition of human immunodeficiency virus type 1 reverse transcriptase mutant type Ile100).
Summary of the method: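 Inhibition of mutant HIV-1 RT enzyme, tested alongside wild-type RT; IC50 values are the mean of two independent experiments.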
Compound `CCCc1c(OC2CCCCC2)c2cc(Cl)ccc2[nH]c1=O` has an IC50 of 1.36 µM. `CC(C)c1c(OC2CCCCC2)c2cc(Cl)ccc2[nH]c1=O` was tested, and the IC50 was 1.96 µM.

These compounds were tested on MT4 (assay: Inhibitory concentration against human immunodeficiency virus type 1 was determined in MT-4 cells).
Format: functional, cell-based
Summary of the method: (§1)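 Whole-cell antiviral assay in MT4 cells, a human T-cell lymphotropic virus-transformed line. Cells were infected with wild-type HIV-1 strain IIIB or with nevirapine-resistant HIV-1 carrying the Tyr181Cys RT mutation. Inhibition was read by a propidium iodide-based colorimetric assay that estimates DNA content.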
`CCCc1c([S+]([O-])C2CCCCC2)c2cc(Cl)ccc2[nH]c1=O` (stereo unspecified) gave an IC50 of 0.24 µM. `CCCc1c(OC2CCCCC2)c2cc(Cl)ccc2[nH]c1=O` gave an IC50 of 0.03 µM. Work on `CC(C)c1c(OC2CCCCC2)c2cc(Cl)ccc2[nH]c1=O` yielded an IC50 of 0.05 µM. With `CCCc1c(SC2CCCCC2)c2cc(Cl)ccc2[nH]c1=O` the IC50 was 0.1 µM.

These compounds were tested on MT4 (assay: Inhibitory concentration against nevirapine resistant human immunodeficiency virus type 1 mutant type Tyr181Cys was determined in MT-4 cells).
Format: functional, cell-based
Summary of the method: as §1
`CCCc1c([S+]([O-])C2CCCCC2)c2cc(Cl)ccc2[nH]c1=O` (stereo unspecified) gave an IC50 of 2.21 µM. Work on `CCCc1c(OC2CCCCC2)c2cc(Cl)ccc2[nH]c1=O` yielded an IC50 of 0.6 µM. `CC(C)c1c(OC2CCCCC2)c2cc(Cl)ccc2[nH]c1=O` showed an IC50 of 0.71 µM. `CCCc1c(SC2CCCCC2)c2cc(Cl)ccc2[nH]c1=O` gave an IC50 of 0.36 µM.

The compounds below were run against T1, Human immunodeficiency virus type 1 reverse transcriptase (assay: Concentration required for 50% inhibition of human immunodeficiency virus type 1 reverse transcriptase mutant type Cys181).
`CCCc1c([S+]([O-])C2CCCCC2)c2cc(Cl)ccc2[nH]c1=O` (stereo unspecified) was tested, and the IC50 was 1.26 µM. Work on `CCCc1c(OC2CCCCC2)c2cc(Cl)ccc2[nH]c1=O` yielded an IC50 of 1.13 µM. `CC(C)c1c(OC2CCCCC2)c2cc(Cl)ccc2[nH]c1=O` gave an IC50 of 2.5 µM. `CCCc1c(SC2CCCCC2)c2cc(Cl)ccc2[nH]c1=O` showed an IC50 of 0.86 µM.
